Tests used:
[1] = target: T1, Adenosine receptor A3 (Homo sapiens) (UniProt P0DMS8); assay: Displacement of [3H]NECA from human adenosine A3 receptor expressed in human HeLa cells at 10 uM after 180 mins by beta scintillation counting; assay type: cell-based
T1 sequence (whole entry): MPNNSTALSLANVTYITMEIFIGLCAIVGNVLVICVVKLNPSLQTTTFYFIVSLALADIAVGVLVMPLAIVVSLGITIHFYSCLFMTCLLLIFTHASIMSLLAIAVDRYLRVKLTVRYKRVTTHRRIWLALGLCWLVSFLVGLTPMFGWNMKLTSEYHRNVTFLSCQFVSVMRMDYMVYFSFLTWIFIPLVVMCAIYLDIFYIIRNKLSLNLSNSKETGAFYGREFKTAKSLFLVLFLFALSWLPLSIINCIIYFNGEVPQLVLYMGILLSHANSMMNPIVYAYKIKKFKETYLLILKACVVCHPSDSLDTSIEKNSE
Outline: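 HeLa-A3 membranes (90 µg protein) in 50 mM Tris-HCl, 1 mM EDTA, 5 mM MgCl2, 2 UI/mL adenosine deaminase, pH 7.4. Test compound at 10 µM with 30 nM [3H]NECA, 180 min at 25 °C, in triplicate. Nonspecific binding with 100 µM (R)-PIA. Percent inhibition read after GF/B filtration.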

[2] = target: T2, Adenosine receptor A2b (Homo sapiens) (UniProt P29275); assay: Displacement of [3H]DPCPX from human adenosine A2B receptor expressed in HEK293 cells at 10 uM after 30 mins by beta scintillation counting; assay type: cell-based
T2 sequence (whole entry): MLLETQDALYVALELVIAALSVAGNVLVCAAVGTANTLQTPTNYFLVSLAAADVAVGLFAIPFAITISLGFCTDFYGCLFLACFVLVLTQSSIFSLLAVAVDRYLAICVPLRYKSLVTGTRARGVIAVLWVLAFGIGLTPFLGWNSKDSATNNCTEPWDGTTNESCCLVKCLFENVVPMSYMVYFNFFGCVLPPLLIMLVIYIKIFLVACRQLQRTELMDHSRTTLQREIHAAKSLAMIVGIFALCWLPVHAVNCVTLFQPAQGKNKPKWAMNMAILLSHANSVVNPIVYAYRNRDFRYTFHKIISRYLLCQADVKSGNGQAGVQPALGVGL
Outline: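 Percent inhibition at 10 µM in HEK-293-A2B membranes (18 µg protein), pH 6.5 Tris buffer with benzamidine, bacitracin and adenosine deaminase. 35 nM [3H]DPCPX, 30 min at 25 °C, in duplicate. Nonspecific binding with 400 µM NECA.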

Adenosine receptor A2a [3] = target: T3, Adenosine receptor A2a (Homo sapiens, UniProt P29274); assay: Displacement of [3H]ZM241385 from human adenosine A2A receptor expressed in human HeLa cells at 10 uM after 30 mins by beta scintillation counting; assay type: cell-based
T3 sequence (P29274 whole entry): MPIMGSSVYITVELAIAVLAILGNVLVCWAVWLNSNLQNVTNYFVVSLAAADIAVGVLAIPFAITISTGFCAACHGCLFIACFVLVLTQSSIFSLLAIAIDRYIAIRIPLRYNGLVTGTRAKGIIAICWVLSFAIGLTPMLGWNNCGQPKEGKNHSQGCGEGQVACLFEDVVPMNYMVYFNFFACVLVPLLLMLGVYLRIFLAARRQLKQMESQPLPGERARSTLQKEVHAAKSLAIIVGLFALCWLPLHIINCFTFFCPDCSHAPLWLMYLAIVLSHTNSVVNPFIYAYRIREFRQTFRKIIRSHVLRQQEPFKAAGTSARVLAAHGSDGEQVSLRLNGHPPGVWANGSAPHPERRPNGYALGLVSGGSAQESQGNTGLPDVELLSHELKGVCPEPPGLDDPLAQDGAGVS
Outline: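 Single-point screen at 10 µM on HeLa-A2A membranes (10 µg protein), Tris/EDTA/MgCl2 buffer with adenosine deaminase, pH 7.4. 3 nM [3H]ZM241385, 30 min at 25 °C, in duplicate. Nonspecific binding with 50 µM NECA. Percent inhibition.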

[4] = target: T4, Adenosine receptor A1 (Homo sapiens) (UniProt P30542); assay: Displacement of [3H]DPCPX from human adenosine A1 receptor expressed in CHO cells at 10 uM after 60 mins by beta scintillation counting; assay type: cell-based
T4 sequence (whole entry): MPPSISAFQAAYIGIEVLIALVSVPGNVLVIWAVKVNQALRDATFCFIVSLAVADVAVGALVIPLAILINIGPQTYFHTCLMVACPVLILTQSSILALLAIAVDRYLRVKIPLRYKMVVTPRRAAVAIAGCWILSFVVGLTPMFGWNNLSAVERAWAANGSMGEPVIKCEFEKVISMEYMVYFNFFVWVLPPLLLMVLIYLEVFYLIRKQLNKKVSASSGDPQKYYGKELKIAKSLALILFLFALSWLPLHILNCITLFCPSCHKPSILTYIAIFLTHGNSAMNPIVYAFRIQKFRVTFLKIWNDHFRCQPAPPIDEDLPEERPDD
Outline: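 CHO-A1 membranes (15 µg protein) in Hepes/NaCl/MgCl2 buffer with adenosine deaminase, pH 7.4. Test compound at 10 µM with 2 nM [3H]DPCPX, 60 min at 25 °C, in duplicate. Nonspecific binding with 10 µM (R)-PIA. Percent inhibition read after filtration.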

Adenosine receptor A2a [5] = target: T3, Adenosine receptor A2a; assay: Displacement of [3H]ZM241385 from human adenosine A2A receptor expressed in human HeLa cells after 30 mins by beta scintillation counting; assay type: cell-based
Outline: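 HeLa-A2A membranes (10 µg protein) in 50 mM Tris-HCl, 1 mM EDTA, 10 mM MgCl2, 2 UI/mL adenosine deaminase, pH 7.4, with 3 nM [3H]ZM241385. Nonspecific binding with 50 µM NECA. Incubated 30 min at 25 °C, in duplicate. Six concentrations (10 nM-100 µM); IC50 by nonlinear regression, converted to Ki by Cheng-Prusoff.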

Adenosine receptor A2a [6] = target: T3, Adenosine receptor A2a; assay: Antagonist activity at human adenosine A2A receptor expressed in CHO cells assessed as inhibition of NECA-induced cAMP accumulation incubated for 15 mins prior to NECA-induction measured after 15 mins by enzyme immunoassay relative to control; assay type: functional, cell-based
Outline: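 Stably transfected CHO cells grown with dialyzed FBS, washed in DMEM F-12 with 25 mM HEPES pH 7.4 and 30 μM rolipram. Antagonist preincubated 15 min, then NECA (0.1 nM-1 mM) added for a further 15 min. cAMP measured by enzyme immunoassay. NECA curves fitted to a sigmoidal equation; pKB derived from the EC50 shift at one antagonist concentration.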

Adenosine receptor A2b = target: T5, Adenosine receptor A2b (Homo sapiens, UniProt P29275); assay: Displacement of [3H]DPCPX from human adenosine A2B receptor expressed in HEK293 cells after 30 mins by beta scintillation counting; assay type: cell-based
T5 sequence (P29275 whole entry): T2 sequence (whole entry)
Outline: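 HEK-293-A2B membranes (18 µg protein) in 50 mM Tris-HCl, 1 mM EDTA, 10 mM MgCl2, 0.1 mM benzamidine, 10 µg/mL bacitracin, 2 UI/mL adenosine deaminase, pH 6.5, with 35 nM [3H]DPCPX. Nonspecific binding with 400 µM NECA. Incubated 30 min at 25 °C, in duplicate. Six concentrations (10 nM-100 µM); IC50 by nonlinear regression, Ki by Cheng-Prusoff.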

## N=c1oc2ccc(Br)cc2cc1C(=O)NCCCO
[1]
  inhibition: 17%
[2]
  inhibition: 25%
Adenosine receptor A2a [3]
  inhibition: 14%
[4]
  inhibition: 32%

## CCC(CO)NC(=O)c1cc2cc(Br)ccc2oc1=N (configuration not stated)
[1]
  inhibition: 24%
[2]
  inhibition: 4%
Adenosine receptor A2a [3]
  inhibition: 3%
[4]
  inhibition: 20%

## COCCNC(=O)c1cc2cccc(OC)c2oc1=O
[1]
  inhibition: 0%
[2]
  inhibition: 18%
Adenosine receptor A2a [3]
  inhibition: 65%
[4]
  inhibition: 45%

## COc1cccc2cc(C(=O)Nc3c(C#N)ncn3-c3ccc(F)cc3)c(=N)oc12
[1]
  inhibition: 20%
Adenosine receptor A2a [5]
  Ki: 631 nM
[2]
  inhibition: 30%
Adenosine receptor A2a [3]
  inhibition: > 70%
[4]
  inhibition: 46%
Adenosine receptor A2a [6]
  pKb: 6.02

## CCOC(CNC(=O)c1cc2cccc(OC)c2oc1=N)OCC
[1]
  inhibition: 15%
Adenosine receptor A2a [5]
  Ki: 1580 nM
[2]
  inhibition: 51%
Adenosine receptor A2a [3]
  inhibition: > 70%
[4]
  inhibition: 40%

## O=C(NCCCN1CCN(CCCNC(=O)c2cc3ccccc3oc2=O)CC1)c1cc2ccccc2oc1=O
[1]
  inhibition: 15%
[2]
  inhibition: 22%
Adenosine receptor A2a [3]
  inhibition: 1%
[4]
  inhibition: 9%

## O=C(NCCCO)c1cc2cccc(O)c2oc1=O
[1]
  inhibition: 8%
[2]
  inhibition: 24%
Adenosine receptor A2a [3]
  inhibition: 1%
[4]
  inhibition: 18%

## COc1cccc2cc(C(=O)NCC(=O)O)c(=O)oc12
[1]
  inhibition: 15%
[2]
  inhibition: 35%
Adenosine receptor A2a [3]
  inhibition: 13%
[4]
  inhibition: 27%

## N=c1oc2ccc(Br)cc2cc1C(=O)NC1CCCCC1
[1]
  inhibition: 8%
[2]
  inhibition: 10%
Adenosine receptor A2a [3]
  inhibition: 1%
[4]
  inhibition: 5%

## N=c1oc2ccc(Br)cc2cc1C(=O)NCC(O)CO (configuration not stated)
[1]
  inhibition: 10%
[2]
  inhibition: 4%
Adenosine receptor A2a [3]
  inhibition: 8%
[4]
  inhibition: 11%

## N=c1oc2ccc(Br)cc2cc1C(=O)NCCO
[1]
  inhibition: 0%
[2]
  inhibition: 15%
Adenosine receptor A2a [3]
  inhibition: 6%
[4]
  inhibition: 26%

## COc1cccc2cc(C(=O)NCCO)c(=O)oc12
[1]
  inhibition: 1%
[2]
  inhibition: 7%
Adenosine receptor A2a [3]
  inhibition: 1%
[4]
  inhibition: 12%

## O=C(NC1CCCC1)c1cc2ccccc2oc1=O
[1]
  inhibition: 20%
[2]
  inhibition: 18%
Adenosine receptor A2a [3]
  inhibition: 1%
[4]
  inhibition: 16%

## COc1cccc2cc(C(=O)NCCCNC(=O)c3cc4cccc(OC)c4oc3=N)c(=N)oc12
[1]
  inhibition: 11%
Adenosine receptor A2a [5]
  Ki: 398 nM
Adenosine receptor A2b
  Ki: 10000 nM
[2]
  inhibition: > 70%
Adenosine receptor A2a [3]
  inhibition: > 70%
[4]
  inhibition: 31%

## COc1cc(Br)cc2cc(C(=O)NCCCO)c(=N)oc12
[1]
  inhibition: 23%
[2]
  inhibition: 30%
Adenosine receptor A2a [3]
  inhibition: 16%
[4]
  inhibition: 31%

## O=C(NCC(O)CO)c1cc2cc(Cl)ccc2oc1=O (configuration not stated)
[1]
  inhibition: 1%
[2]
  inhibition: 23%
Adenosine receptor A2a [3]
  inhibition: 2%
[4]
  inhibition: 21%

## CCC(CO)NC(=O)c1cc2cccc(OC)c2oc1=N (configuration not stated)
[1]
  inhibition: 6%
[2]
  inhibition: 39%
Adenosine receptor A2a [3]
  inhibition: 66%
[4]
  inhibition: 24%

## CCC(CO)NC(=O)c1cc2cc(Cl)ccc2oc1=N (configuration not stated)
[1]
  inhibition: 0%
[2]
  inhibition: 9%
Adenosine receptor A2a [3]
  inhibition: 15%
[4]
  inhibition: 7%

## COCCNC(=O)c1cc2cc(Cl)ccc2oc1=N
[1]
  inhibition: 13%
[2]
  inhibition: 9%
Adenosine receptor A2a [3]
  inhibition: 10%
[4]
  inhibition: 17%

## COc1cccc2cc(C(C)=O)c(=O)oc12
[1]
  inhibition: 1%
[2]
  inhibition: 15%
Adenosine receptor A2a [3]
  inhibition: 1%
[4]
  inhibition: 10%

## COc1cccc2c1OC(C)(O)C(C(C)=O)=C2 (configuration not stated)
[1]
  inhibition: 30%
[2]
  inhibition: 24%
Adenosine receptor A2a [3]
  inhibition: 10%
[4]
  inhibition: 6%

## COc1cccc2cc(C(=O)NCC(O)CO)c(=O)oc12 (configuration not stated)
[1]
  inhibition: 1%
[2]
  inhibition: 25%
Adenosine receptor A2a [3]
  inhibition: 7%
[4]
  inhibition: 14%

## COc1cccc2cc(C(=O)N[C@@H](CO)C(=O)O)c(=O)oc12
[1]
  inhibition: 3%
[2]
  inhibition: 24%
Adenosine receptor A2a [3]
  inhibition: 6%
[4]
  inhibition: 12%

## COc1cccc2cc(C(=O)NCCCCCO)c(=N)oc12
[1]
  inhibition: 13%
Adenosine receptor A2a [5]
  Ki: 1000 nM
Adenosine receptor A2b
  Ki: 1260 nM
[2]
  inhibition: > 70%
Adenosine receptor A2a [3]
  inhibition: > 70%
[4]
  inhibition: 44%

## COc1ccc(-n2cnc(C#N)c2NC(=O)c2cc3cccc(OC)c3oc2=N)cc1
[1]
  inhibition: 42%
[2]
  inhibition: 5%
Adenosine receptor A2a [3]
  inhibition: 58%
[4]
  inhibition: 37%

## COc1cccc2cc(C(=O)NCC(O)c3ccccc3)c(=N)oc12 (configuration not stated)
[1]
  inhibition: 8%
Adenosine receptor A2a [5]
  Ki: 501 nM
Adenosine receptor A2b
  Ki: 1000 nM
[2]
  inhibition: > 70%
Adenosine receptor A2a [3]
  inhibition: > 70%
[4]
  inhibition: 55%

## O=C(O)CNC(=O)c1cc2ccccc2oc1=O
[1]
  inhibition: 0%
[2]
  inhibition: 9%
Adenosine receptor A2a [3]
  inhibition: 2%
[4]
  inhibition: 1%

## COc1cccc2cc(C(=O)NCCO)c(=N)oc12
[1]
  inhibition: 23%
Adenosine receptor A2a [5]
  Ki: 1000 nM
[2]
  inhibition: 65%
Adenosine receptor A2a [3]
  inhibition: > 70%
[4]
  inhibition: 47%

## N=c1oc2ccc(Br)cc2cc1C(=O)NC1CCCC1
[1]
  inhibition: 0%
[2]
  inhibition: 28%
Adenosine receptor A2a [3]
  inhibition: 5%
[4]
  inhibition: 17%

## COc1cccc2cc(C(=O)Nc3c(C#N)ncn3-c3ccc(C#N)cc3)c(=N)oc12
[1]
  inhibition: 1%
[2]
  inhibition: 10%
Adenosine receptor A2a [3]
  inhibition: 41%
[4]
  inhibition: 18%

## COc1cccc2cc(C(=O)Nc3c(C#N)ncn3-c3ccccc3)c(=N)oc12
[1]
  inhibition: 40%
Adenosine receptor A2a [5]
  Ki: 1000 nM
[2]
  inhibition: 9%
Adenosine receptor A2a [3]
  inhibition: > 70%
[4]
  inhibition: 33%

## COc1cccc2cc(C(=O)NC(CO)(CO)CO)c(=N)oc12
[1]
  inhibition: 18%
[2]
  inhibition: 28%
Adenosine receptor A2a [3]
  inhibition: 24%
[4]
  inhibition: 19%

## COc1cccc2cc(C(=O)NCCCO)c(=N)oc12
[1]
  inhibition: 1%
Adenosine receptor A2a [5]
  Ki: 631 nM
[2]
  inhibition: 42%
Adenosine receptor A2a [3]
  inhibition: > 70%
[4]
  inhibition: 47%

## O=C(NCCCO)c1cc2ccccc2oc1=O
[1]
  inhibition: 6%
[2]
  inhibition: 19%
Adenosine receptor A2a [3]
  inhibition: 10%
[4]
  inhibition: 24%

## O=C(NCC(O)CO)c1cc2cccc(O)c2oc1=O (configuration not stated)
[1]
  inhibition: 22%
[2]
  inhibition: 29%
Adenosine receptor A2a [3]
  inhibition: 11%
[4]
  inhibition: 4%
